Reference: ChEMBL document CHEMBL1149469, “Hit-to-Lead studies: the discovery of potent, orally bioavailable thiazolopyrimidine CXCR2 receptor antagonists” (Bioorg Med Chem Lett, 2006)

Assays:
[1] = molecular target: T1, C-X-C chemokine receptor type 2 (Homo sapiens) (UniProt P25025); experiment: Inhibition of CXCR2 at 10 uM
T1 sequence (whole entry): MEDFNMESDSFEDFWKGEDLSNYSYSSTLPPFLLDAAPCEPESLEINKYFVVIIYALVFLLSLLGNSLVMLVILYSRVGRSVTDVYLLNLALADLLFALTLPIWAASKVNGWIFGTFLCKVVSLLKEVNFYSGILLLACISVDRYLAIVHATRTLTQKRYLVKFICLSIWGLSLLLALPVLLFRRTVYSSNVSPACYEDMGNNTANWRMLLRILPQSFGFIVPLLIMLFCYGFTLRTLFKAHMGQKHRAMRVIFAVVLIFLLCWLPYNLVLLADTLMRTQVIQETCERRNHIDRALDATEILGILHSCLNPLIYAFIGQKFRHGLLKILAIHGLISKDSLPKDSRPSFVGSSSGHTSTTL

[2] = molecular target: T2, C-X-C chemokine receptor type 2 (Homo sapiens, UniProt P25025); experiment: Displacement of [125I]IL8 from human recombinant CXCR2 expressed in HEK293 membranes by SPA
T2 sequence (P25025 whole entry): T1 sequence (whole entry)
Procedure, shortened: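 Human recombinant CXCR2 in HEK293 cell membranes, screened by scintillation proximity assay at the HTS stage. SPA actives were then validated in a conventional filter-wash [125I]IL8 binding assay on hrCXCR2.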

[3] = Clearance in iv dosed rat; assay type: ADME, organism-based; details: in vivo
[4] = Volume of distribution in iv dosed rat; assay type: ADME, organism-based; details: in vivo, read-out: Vdss
[5] = Clearance in human liver microsome; assay type: ADME; details: liver microsomes
[6] = Half life in iv dosed rat; assay type: ADME, organism-based; details: in vivo
[7] = molecular target: T3, Interleukin-8 receptors, CXCR1/CXCR2 (Homo sapiens, UniProt P25025+P25024); experiment: Inhibition of GROalpha-stimulated intracellular calcium mobilisation in human neutrophils by FLIPR; assay type: functional, cell-based
T3 sequence (P25025 whole entry): T1 sequence (whole entry)
T3 sequence (P25024 whole entry): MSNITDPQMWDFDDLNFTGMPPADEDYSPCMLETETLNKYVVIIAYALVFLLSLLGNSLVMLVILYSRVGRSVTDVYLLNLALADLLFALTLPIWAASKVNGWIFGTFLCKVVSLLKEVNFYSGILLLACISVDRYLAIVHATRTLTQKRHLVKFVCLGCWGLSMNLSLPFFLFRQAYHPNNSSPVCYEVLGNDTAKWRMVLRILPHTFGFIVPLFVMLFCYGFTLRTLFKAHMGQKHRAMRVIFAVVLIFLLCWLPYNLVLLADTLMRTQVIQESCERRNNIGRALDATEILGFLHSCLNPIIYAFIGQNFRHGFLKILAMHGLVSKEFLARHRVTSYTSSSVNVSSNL

[8] = Distribution coefficient of the compound, log D; assay type: physicochemical; details: octanol/water
[9] = Oral bioavailability in rat; assay type: ADME, organism-based; details: in vivo
[10] = Protein binding in plasma; assay type: ADME, cell-free; details: human, read-out: PPB (converted)

Q: For `CSc1nc(O)c2sc(N)nc2n1`, which inhibition [1] is on record?
A: < 50%

Q: With `Nc1nc2nc(SCc3cccc(F)c3F)nc(Cl)c2s1` as the compound, how does the inhibition [1] read?
A: < 50%

Q: For `Nc1nc2nc(SCc3ccccc3)nc(SCCO)c2s1`, which inhibition [1] is on record?
A: < 50%

Q: For `Nc1nc2nc(SCc3cccc(Oc4ccccc4)c3)[nH]c(=O)c2s1`, which IC50 [2] is on record?
A: 0.48 µM

Q: With `CCCCCSc1nc(NCCCO)c2sc(N)nc2n1` as the compound, how does the inhibition [1] read?
A: < 50%

Q: With `CCCCCSc1nc(Cl)c2sc(N)nc2n1` as the compound, how does the inhibition [1] read?
A: < 50%

Q: Which inhibition [1] does the source give for `Nc1nc2nc(SCc3ccccc3)nc(SCC(=O)O)c2s1` here?
A: < 50%

Q: For `Nc1nc2nc(SCc3cccc(Oc4ccccc4)c3)nc(Cl)c2s1`, which inhibition [1] is on record?
A: < 50%

Q: With `CC[C@H](CO)Nc1nc(SCc2cccc(Oc3ccccc3)c2)nc2nc(N)sc12` as the compound, how does the IC50 [2] read?
A: 0.35 µM

Q: For `CC[C@H](CO)Nc1nc(SCc2cccc(F)c2F)nc2nc(N)sc12`, which IC50 [2] is on record?
A: 0.0095 µM

Q: Which clearance [3] does the source give for `Nc1nc2nc(SCc3cccc(F)c3F)[nH]c(=O)c2s1` here?
A: 0.57 L/h/kg

Q: What about the IC50 [2] of the same compound?
A: 0.27 µM

Q: What about the Vd [4] of the same compound?
A: 0.9 L/kg

Q: And the microsomal CLint [5]?
A: 2 µL/min/mg

Q: And the half-life [6]?
A: 3.5 h

Q: Which inhibition [1] does the source give for `CCCCCSc1nc(N(CC)CC)c2sc(N)nc2n1` here?
A: < 50%

Q: Which inhibition [1] does the source give for `CCCCCSc1nc(O)c2sc(Br)nc2n1` here?
A: < 50%

Q: With `CC(C)(CO)Nc1nc(SCc2cccc(F)c2F)nc2nc(N)sc12` as the compound, how does the clearance [3] read?
A: 1.5 L/h/kg

Q: What about the IC50 [2] of the same compound?
A: 0.014 µM

Q: What about the IC50 [7] of the same compound?
A: 0.04 µM

Q: And the logD [8]?
A: 3.4

Q: And the Vd [4]?
A: 1.9 L/kg

Q: What about the bioavailability [9] of the same compound?
A: 15%

Q: What about the microsomal CLint [5] of the same compound?
A: 31 µL/min/mg

Q: And the half-life [6]?
A: 1.2 h

Q: And the fraction unbound [10]?
A: 0.016

Q: For `Nc1nc2nc(SCc3ccccc3)nc(Cl)c2s1`, which inhibition [1] is on record?
A: < 50%

Q: For `CCSc1nc(O)c2sc(N)nc2n1`, which inhibition [1] is on record?
A: < 50%

Q: With `COC(=O)CSc1nc(SCc2ccccc2)nc2nc(N)sc12` as the compound, how does the inhibition [1] read?
A: < 50%

Q: With `CC(C)(CO)Nc1nc(SCc2cccc(Oc3ccccc3)c2)nc2nc(N)sc12` as the compound, how does the IC50 [2] read?
A: 0.05 µM

Q: Which IC50 [2] does the source give for `CC[C@@H](CO)Nc1nc(SCc2cccc(Oc3ccccc3)c2)nc2nc(N)sc12` here?
A: 1.4 µM

Q: For `CCCCCSc1nc(O)c2sc(NC(C)=O)nc2n1`, which inhibition [1] is on record?
A: < 50%

Q: With `Nc1nc2nc(SCc3ccccc3)nc(N)c2s1` as the compound, how does the IC50 [2] read?
A: 10 µM

Q: Which results are given for `CC[C@H](CO)Nc1nc(SCc2ccccc2)nc2nc(N)sc12`?
A: clearance [3]: 2.4 L/h/kg; IC50 [2]: 0.12 µM; Vd [4]: 2.2 L/kg; microsomal CLint [5]: 6 µL/min/mg; half-life [6]: 1 h

Q: Which inhibition [1] does the source give for `CCCCCSc1nc(O)c2sc(NC)nc2n1` here?
A: < 50%

Q: For `CCCCCSc1nc2ncsc2c(=O)[nH]1`, which IC50 [2] is on record?
A: 10 µM

Q: For `CCCCCSc1nc(NC2CCCC2)c2sc(N)nc2n1`, which inhibition [1] is on record?
A: < 50%

Q: For `CCCCCSc1nc(NCCO)c2sc(N)nc2n1`, which IC50 [2] is on record?
A: 7 µM

Q: With `CCCCCSc1nc(O)c2sc(N)nc2n1` as the compound, how does the IC50 [2] read?
A: 10 µM

Q: And the IC50 [7]?
A: 2 µM

Q: What about the logD [8] of the same compound?
A: 2.9

Q: What about the microsomal CLint [5] of the same compound?
A: 18 µL/min/mg

Q: With `CC[C@@H](CO)Nc1nc(SCc2ccccc2)nc2nc(N)sc12` as the compound, how does the IC50 [2] read?
A: 3.9 µM

Q: With `Nc1nc2nc(SCc3ccccc3)[nH]c(=O)c2s1` as the compound, how does the IC50 [2] read?
A: 1.3 µM

Q: And the microsomal CLint [5]?
A: < 3 µL/min/mg
